From ChEMBL document CHEMBL5376013, “Design, synthesis and biological evaluation of novel morpholinopyrimidine-5-carbonitrile derivatives as dual PI3K/mTOR inhibitors” (RSC Med Chem, 2024)

Tests used:
Format in all cases: functional
Details in all cases: read-out: GI
SR = assay: Antitumor activity against human SR cells assessed as growth inhibition at 10 uM relative to control
Outline: (§1)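 Drug exposure 48 h at 37 °C, 5% CO2. Adherent cells fixed with cold TCA (10% final), suspension cells with TCA (16% final). Stained with 0.4% SRB in 1% acetic acid, dissolved in 10 mM Tris, A515. Growth relative to time-zero and untreated control.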

LOX IMVI = assay: Antitumor activity against human LOX IMVI cells assessed as growth inhibition at 10 uM relative to control
Outline: (§2)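 After drug addition, plates were incubated 48 h at 37 °C under 5% CO2. Adherent cells were fixed with cold TCA (10% final, 60 min, 4 °C) and suspension cells with 16% final TCA. Staining used 0.4% SRB in 1% acetic acid, solubilized in 10 mM trizma, read at A515. Percent growth was calculated from time-zero, control and treated absorbances.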

KM12 = assay: Antitumor activity against human KM12 cells assessed as growth inhibition at 10 uM relative to control; outline: as §2
NCI-H522 = assay: Antitumor activity against human NCI-H522 cells assessed as growth inhibition at 10 uM relative to control; outline: as §2
OVCAR-3 = assay: Antitumor activity against human OVCAR-3 cells assessed as growth inhibition at 10 uM relative to control; outline: as §2
OVCAR-5 = assay: Antitumor activity against human OVCAR-5 cells assessed as growth inhibition at 10 uM relative to control; outline: as §2
HCC 2998 = assay: Antitumor activity against human HCC 2998 cells assessed as growth inhibition at 10 uM relative to control; outline: as §2
SW-620 = assay: Antitumor activity against human SW-620 cells assessed as growth inhibition at 10 uM relative to control; outline: as §1
SK-MEL-2 = assay: Antitumor activity against human SK-MEL-2 cells assessed as growth inhibition at 10 uM relative to control; outline: as §2
BT-549 = assay: Antitumor activity against human BT-549 cells assessed as growth inhibition at 10 uM relative to control; outline: as §2
CCRF-CEM = assay: Antitumor activity against human CCRF-CEM cells assessed as growth inhibition at 10 uM relative to control; outline: as §2
NCI-H460 = assay: Antitumor activity against human NCI-H460 cells assessed as growth inhibition at 10 uM relative to control; outline: as §2
CAKI-1 = assay: Antitumor activity against human CAKI-1 cells assessed as growth inhibition at 10 uM relative to control; outline: as §2
Malme-3M = assay: Antitumor activity against human Malme-3M cells assessed as growth inhibition at 10 uM relative to control; outline: as §2
UO-31 = assay: Antitumor activity against human UO-31 cells assessed as growth inhibition at 10 uM relative to control; outline: as §1
SN12C = assay: Antitumor activity against human SN12C cells assessed as growth inhibition at 10 uM relative to control; outline: as §1
HL-60 = assay: Antitumor activity against human HL-60 cells assessed as growth inhibition at 10 uM relative to control; outline: as §2
Hs-578T = assay: Antitumor activity against human Hs-578T cells assessed as growth inhibition at 10 uM relative to control; outline: as §2
NCI-H322M = assay: Antitumor activity against human NCI-H322M cells assessed as growth inhibition at 10 uM relative to control; outline: as §2
K562 = assay: Antitumor activity against human K562 cells assessed as growth inhibition at 10 uM relative to control; outline: as §2
IGROV-1 = assay: Antitumor activity against human IGROV-1 cells assessed as growth inhibition at 10 uM relative to control; outline: as §2
A549 = assay: Antitumor activity against human A549 cells assessed as growth inhibition at 10 uM relative to control; outline: as §2
OVCAR-8 = assay: Antitumor activity against human OVCAR-8 cells assessed as growth inhibition at 10 uM relative to control; outline: as §2
MOLT-4 = assay: Antitumor activity against human MOLT-4 cells assessed as growth inhibition at 10 uM relative to control; outline: as §2
MDA-MB-435 = assay: Antitumor activity against human MDA-MB-435 cells assessed as growth inhibition at 10 uM relative to control; outline: as §2
COLO 205 = assay: Antitumor activity against human COLO 205 cells assessed as growth inhibition at 10 uM relative to control; outline: as §2
SNB-75 = assay: Antitumor activity against human SNB-75 cells assessed as growth inhibition at 10 uM relative to control; outline: as §1
MCF7 = assay: Antitumor activity against human MCF7 cells assessed as growth inhibition at 10 uM relative to control; outline: as §2
786-0 = assay: Antitumor activity against human 786-0 cells assessed as growth inhibition at 10 uM relative to control; outline: as §2
HOP-62 = assay: Antitumor activity against human HOP-62 cells assessed as growth inhibition at 10 uM relative to control; outline: as §2
RPMI-8226 = assay: Antitumor activity against human RPMI-8226 cells assessed as growth inhibition at 10 uM relative to control; outline: as §2
U-251 = assay: Antitumor activity against human U-251 cells assessed as growth inhibition at 10 uM relative to control; outline: as §1
HCT-15 = assay: Antitumor activity against human HCT-15 cells assessed as growth inhibition at 10 uM relative to control; outline: as §2
SNB-19 = assay: Antitumor activity against human SNB-19 cells assessed as growth inhibition at 10 uM relative to control; outline: as §1
NCI-H226 = assay: Antitumor activity against human NCI-H226 cells assessed as growth inhibition at 10 uM relative to control; outline: as §2
SK-MEL-5 = assay: Antitumor activity against human SK-MEL-5 cells assessed as growth inhibition at 10 uM relative to control; outline: as §1
MDA-MB-231 = assay: Antitumor activity against human MDA-MB-231 cells assessed as growth inhibition at 10 uM relative to control; outline: as §2
SK-MEL-28 = assay: Antitumor activity against human SK-MEL-28 cells assessed as growth inhibition at 10 uM relative to control; outline: as §1
HCT-116 = assay: Antitumor activity against human HCT-116 cells assessed as growth inhibition at 10 uM relative to control; outline: as §2
NCI-H23 = assay: Antitumor activity against human NCI-H23 cells assessed as growth inhibition at 10 uM relative to control; outline: as §2
SF-539 = assay: Antitumor activity against human SF-539 cells assessed as growth inhibition at 10 uM relative to control; outline: as §2
T47D = assay: Antitumor activity against human T47D cells assessed as growth inhibition at 10 uM relative to control; outline: as §1
MDA-MB-468 = assay: Antitumor activity against human MDA-MB-468 cells assessed as growth inhibition at 10 uM relative to control; outline: as §2
RXF 393 = assay: Antitumor activity against human RXF 393 cells assessed as growth inhibition at 10 uM relative to control; outline: as §2
EKVX = assay: Antitumor activity against human EKVX cells assessed as growth inhibition at 10 uM relative to control; outline: as §2
HT-29 = assay: Antitumor activity against human HT-29 cells assessed as growth inhibition at 10 uM relative to control; outline: as §2

## N#Cc1c(-c2ccc(Cl)cc2)nc(N/N=C/c2ccco2)nc1N1CCOCC1
SR
  inhibition of growth at 10 µM: < 1%
LOX IMVI
  inhibition of growth at 10 µM: 21.3%
KM12
  inhibition of growth at 10 µM: < 1%
NCI-H522
  inhibition of growth at 10 µM: 37.7%
OVCAR-3
  inhibition of growth at 10 µM: 33.4%
OVCAR-5
  inhibition of growth at 10 µM: 23.1%
HCC 2998
  inhibition of growth at 10 µM: 25.2%
SW-620
  inhibition of growth at 10 µM: 17.8%
SK-MEL-2
  inhibition of growth at 10 µM: 17.7%
BT-549
  inhibition of growth at 10 µM: 41.5%
CCRF-CEM
  inhibition of growth at 10 µM: 11.3%
NCI-H460
  inhibition of growth at 10 µM: 31.8%
CAKI-1
  inhibition of growth at 10 µM: < 1%
Malme-3M
  inhibition of growth at 10 µM: 57.6%
UO-31
  inhibition of growth at 10 µM: 72.9%
SN12C
  inhibition of growth at 10 µM: 17.9%
HL-60
  inhibition of growth at 10 µM: < 1%
Hs-578T
  inhibition of growth at 10 µM: 31.8%
NCI-H322M
  inhibition of growth at 10 µM: 30.6%
K562
  inhibition of growth at 10 µM: < 1%
IGROV-1
  inhibition of growth at 10 µM: 74.2%
A549
  inhibition of growth at 10 µM: 21.1%
OVCAR-8
  inhibition of growth at 10 µM: 21.1%
MOLT-4
  inhibition of growth at 10 µM: 17%
MDA-MB-435
  inhibition of growth at 10 µM: 20.6%
COLO 205
  inhibition of growth at 10 µM: 24.8%
SNB-75
  inhibition of growth at 10 µM: 89.7%
MCF7
  inhibition of growth at 10 µM: < 73.8%
786-0
  inhibition of growth at 10 µM: 25.9%
HOP-62
  inhibition of growth at 10 µM: 33.6%
RPMI-8226
  inhibition of growth at 10 µM: 33.5%
U-251
  inhibition of growth at 10 µM: < 1%
HCT-15
  inhibition of growth at 10 µM: 19.7%
SNB-19
  inhibition of growth at 10 µM: 20%
NCI-H226
  inhibition of growth at 10 µM: 59.4%
SK-MEL-5
  inhibition of growth at 10 µM: 19.1%
MDA-MB-231
  inhibition of growth at 10 µM: 25.5%
SK-MEL-28
  inhibition of growth at 10 µM: 34.1%
HCT-116
  inhibition of growth at 10 µM: 23.9%
NCI-H23
  inhibition of growth at 10 µM: 29.2%
SF-539
  inhibition of growth at 10 µM: 24.7%
T47D
  inhibition of growth at 10 µM: 76.8%
MDA-MB-468
  inhibition of growth at 10 µM: 69.1%
RXF 393
  inhibition of growth at 10 µM: < 1%
EKVX
  inhibition of growth at 10 µM: 53.5%
HT-29
  inhibition of growth at 10 µM: 13%
